hERG protect – shields human hERG channel from block by proarrhythmic agents | Q12809 | CHO-hERG, FluxOR thallium flux, dofetilide IC70 present | activation (rescue from dofetilide block), less the hit threshold, % at 10 µM | 310,000 tested, 0.51% active;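 active means activation above the mean of controls blocked by dofetilide plus 5 SD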;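 further: thallium influx through hERG after potassium depolarization seen as dye fluorescence rise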
Kir21 inh – inhibitors of mouse Kir2.1 inward-rectifier potassium channel. P35561. HEK293-Kir2.1, FluxOR thallium flux fluorescence; stronger effect = lower value. B-score at 10 µM. 310,000 tested, 0.85% active;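 active means fluorescence ratio B-score at or below minus 3 SD of library scores, with starting-brightness B-score within 2 SD, cut at about -4.2 in these data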;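 further: channel flux triggered by added potassium and thallium sulfate stimulus; B-score of peak minus minimum fluorescence over baseline after thallium stimulus; more negative B-score means stronger Kir2.1 block with less thallium influx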
KCNQ1 pot – potentiates or activates the human KCNQ1 potassium channel. P51787. CHO-K1 KCNQ1, thallium flux FluxOR fluorescence; stronger effect = higher value. B-score at 10 µM. 310,000 tested, 0.35% active;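 active means fluorescence ratio B-score, a plate-corrected score, at least three library SD, with initial intensity B-score within 5 SD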
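System: Stable KCNQ1 CHO-K1 line | Incubation: 90 min dye loading and 20 min compound exposure, both at room temperature | Measure: Ratio B score | Medium: Assay buffer for compound exposure, DMSO matched across wells | Compound dosing: Single-concentration screen | Probe or stimulus: K+/Tl+ depolarizing stimulus | Measured by: Kinetic FluxOR fluorescence, 10 s baseline plus 110 s post-stimulus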
KCNQ1 inh – blocks the human KCNQ1 potassium channel | P51787 | CHO-K1 KCNQ1, FluxOR thallium flux fluorescence; stronger effect = higher value | B-score at 10 µM | 310,000 tested, 1.3% active;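 active means compounds whose thallium flux B-score, printed positive for inhibition, exceeds three library SD while starting fluorescence stays within three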;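 further: channel opened by potassium depolarization with thallium stimulus after 20 min compound exposure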
KCNK3 block – human KCNK3 channel inhibition, primary screen; O14649; CHO-KCNK3 thallium flux, FluxOR fluorescence; stronger effect = lower value; B-score at 10 µM; 340,000 tested, 0.84% active; AID 602410;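 active means B-score under library mean minus 4 SD, starting fluorescence ratio at most library mean plus 5 SD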;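 further: more negative B-score means stronger inhibition of thallium flux through KCNK3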
KCNK9 block – blocks the human KCNK9 two-pore domain potassium channel; Q9NPC2; HEK293 KCNK9, FluxOR thallium flux fluorescence; stronger effect = lower value; B-score at 10 µM; 310,000 tested, 1.2% active; AID 488922;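 active means ratio B-score over 3 SD below the library mean, with starting fluorescence within 5 SD of its mean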;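 further: negative B-score means less thallium flux so channel inhibition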
KCNQ1 block val – human KCNQ1 channel inhibition, validation assay; shares compounds with KCNQ1 inh; KCNQ1 cell line, FluxOR thallium flux fluorescence; inhibition, % at 10 µM; 1,600 tested, 93% active;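 active means primary screen active, with duplicate mean exceeding buffer control mean plus 3 SD of buffer wells, cut at about 28% in these data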
CHO Tl flux – activity in parental CHO cells lacking KCNQ1; fluorescence ratio (Tl flux) at 10 µM; parental CHO-K1, FluxOR thallium flux fluorescence ratio; stronger effect = lower value; zero means no signal rise above baseline; 1,600 tested, 21% active; shares compounds with KCNQ1 inh;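 active means mean of duplicate thallium-flux fluorescence ratios in parental host cells more than 5 SD below the buffer control mean, cut at about 0.38 in these data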;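 further: ratio is peak minus minimum fluorescence divided by baseline fluorescence; actives read low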
KCNQ1 APC inh – confirmation of human KCNQ1 potassium channel inhibitors by electrophysiology; KCNQ1-CHO cells, automated patch clamp current; calls only at 10 µM; 490 tested, 20% active; shares compounds with KCNQ1 inh;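 active means KCNQ1 current drop exceeding 3 SD of negative control wells, seen in both duplicate runs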;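 further: steady state current during a 2 s step from -80 to +40 mV; negative values mean current inhibition and positive values mean potentiation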
KCNQ2 inh – KCNQ1 inhibitor that also blocks rat KCNQ2 channel; inhibition, % at 10 µM; 1,600 tested, 71% active; KCNQ2 cells, FluxOR thallium flux fluorescence; shares compounds with KCNQ1 inh;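 active means mean percent inhibition of the KCNQ2 thallium signal more than 5 SD above the buffer-only control wells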;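 further: KCNQ2 expressed in CHO cells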
KCNQ1-KCNE1 inh – KCNQ1 inhibitor that also blocks human KCNQ1/KCNE1 channel | KCNQ1/KCNE1 cells, FluxOR thallium flux fluorescence | shares compounds with KCNQ1 inh | inhibition, % at 10 µM | 1,600 tested, 77% active;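 active means mean percent inhibition of duplicate wells above the buffer-only control mean plus 3 SD of those controls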
Of the large screens only hits and unclear results are named; the others gave an inactive call (follow-up assays come after a bar, where shown). Hits are enriched below; roughly 3.7% of the tested compounds scored in any of these assays.

Cc1nc(Sc2ccccc2)c(C#N)cc1-c1ccccc1	KCNQ1 inh 6 | KCNQ1 block val 95 | CHO Tl flux inactive | KCNQ1 APC inh active | KCNQ2 inh 105% | KCNQ1-KCNE1 inh 136%
COc1c(C)cc(C(=O)C2CCCN(C(=O)c3cc(C)n(C)n3)C2)cc1C (stereo not drawn)	none
CC(C(=O)NCc1ccccc1)N1C(=O)c2ccccc2C1=O (stereo not drawn)	KCNQ1 inh 7 | KCNQ1 block val 28.5 | CHO Tl flux inactive | KCNQ2 inh inactive | KCNQ1-KCNE1 inh inactive
COC(=O)C(NC(=O)CCc1c(C)nc2c(c(C)nn2-c2ccccc2)c1C)C(C)C (stereo not drawn)	none
COc1ccc2oc(C(=O)NCC(c3ccco3)N(C)C)c(C)c2c1 (stereo not drawn)	none
O=C(Nc1ccccc1)Nc1nc(-c2ccc(F)c(F)c2)cs1	KCNQ1 inh 6 | KCNQ1 block val 72.0 | CHO Tl flux inactive | KCNQ2 inh 83.7% | KCNQ1-KCNE1 inh 81.5%
CCOC(=O)c1c(C)nc2ccc(Cl)cc2c1-c1ccccc1	KCNQ1 inh 7 | KCNQ1 block val 122 | CHO Tl flux inactive | KCNQ1 APC inh inactive | KCNQ2 inh 117% | KCNQ1-KCNE1 inh 154%
Cc1ccc(NC(=O)Nc2nnc(-c3ccncc3)s2)cc1C	KCNQ1 inh 11 | KCNQ1 block val 105.0 | CHO Tl flux inactive | KCNQ1 APC inh inactive | KCNQ2 inh inactive | KCNQ1-KCNE1 inh 57.0%
CN(Cc1cccnc1)Cc1cn(Cc2ccccc2)nc1-c1ccc2c(c1)OCO2	none
Cc1ccccc1NC(=S)N(CCc1c(C)[nH]c2ccc(F)cc12)Cc1ccncc1	none
Cc1ccsc1C(=O)OCc1csc(-c2ccccc2)n1	KCNQ1 inh 7, KCNK9 block -7.79 | KCNQ1 block val 145.5 | CHO Tl flux inactive | KCNQ1 APC inh inactive | KCNQ2 inh 126.7% | KCNQ1-KCNE1 inh active
CCOC(=O)CC1CCCCN1C(=O)c1cc(COc2cccc3cnccc23)on1 (stereo not drawn)	KCNQ1 inh 11 | KCNQ1 block val 136 | CHO Tl flux inactive | KCNQ1 APC inh inactive | KCNQ2 inh 92% | KCNQ1-KCNE1 inh 58%
COc1ccc(-c2csc(NC(=O)C3CCN(c4ncnc5sc(C)c(C)c45)CC3)n2)cc1OC	KCNQ1 inh 9 | KCNQ1 block val 122 | CHO Tl flux inactive | KCNQ1 APC inh inactive | KCNQ2 inh 83% | KCNQ1-KCNE1 inh 103%
O=C(c1cccc(S(=O)(=O)N2CCN(c3ccc(F)cc3)CC2)c1)N1CCCC(C(F)(F)F)C1 (stereo not drawn)	KCNQ1 inh 6 | KCNQ1 block val 94.0 | CHO Tl flux inactive | KCNQ1 APC inh inactive | KCNQ2 inh 89.0% | KCNQ1-KCNE1 inh 64.5%
CCN(CC)CCn1c(N)cc(=O)[nH]c1=O	none
O=C(O)/C(=C\c1ccc(-c2ccccc2[N+](=O)[O-])o1)c1ccccc1	none
CC(C)CCOc1cccc(OCC(=O)Nc2ccncc2)c1	KCNQ1 inh 12 | KCNQ1 block val 106 | CHO Tl flux inactive | KCNQ1 APC inh inactive | KCNQ2 inh inactive | KCNQ1-KCNE1 inh 40%
CC(C)C(NC(=O)CN1C(=O)c2ccccc2C1=O)c1ccccc1 (stereo not drawn)	none
Cc1ccc(C(=O)COC(=O)C(C)N2C(=O)C3C4CCC(C4)C3C2=O)cc1C (stereo not drawn)	none
C=C(C)C(=O)OCC(=O)NCc1ccccc1	none
